Screening results from PubChem.
Rin1 Abl inh: inhibitors of human Rin1-Abl protein interaction | TR-FRET Rin1/Abl binding, biochemical | inhibition, % at 7.35 µM | hit rate 0.4% among 360,000; in the data active = inhibition above about 5%, passing the limit was not always enough
Rev-erbA mod: modulates human Rev-erb alpha binding to DNA; activity, % at 10 µM; P20393; hit rate 0.79% among 370,000; Rev-erbα–FITC-DNA binding, fluorescence polarization, 90 min;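 active = activity above about 14%, limit read from the data; passing the limit was not always enough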;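 also: 0% = DMSO wells with 35 nM protein and 100% = DMSO wells with 750 nM protein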
Target sequence (P20393 whole entry, looked up): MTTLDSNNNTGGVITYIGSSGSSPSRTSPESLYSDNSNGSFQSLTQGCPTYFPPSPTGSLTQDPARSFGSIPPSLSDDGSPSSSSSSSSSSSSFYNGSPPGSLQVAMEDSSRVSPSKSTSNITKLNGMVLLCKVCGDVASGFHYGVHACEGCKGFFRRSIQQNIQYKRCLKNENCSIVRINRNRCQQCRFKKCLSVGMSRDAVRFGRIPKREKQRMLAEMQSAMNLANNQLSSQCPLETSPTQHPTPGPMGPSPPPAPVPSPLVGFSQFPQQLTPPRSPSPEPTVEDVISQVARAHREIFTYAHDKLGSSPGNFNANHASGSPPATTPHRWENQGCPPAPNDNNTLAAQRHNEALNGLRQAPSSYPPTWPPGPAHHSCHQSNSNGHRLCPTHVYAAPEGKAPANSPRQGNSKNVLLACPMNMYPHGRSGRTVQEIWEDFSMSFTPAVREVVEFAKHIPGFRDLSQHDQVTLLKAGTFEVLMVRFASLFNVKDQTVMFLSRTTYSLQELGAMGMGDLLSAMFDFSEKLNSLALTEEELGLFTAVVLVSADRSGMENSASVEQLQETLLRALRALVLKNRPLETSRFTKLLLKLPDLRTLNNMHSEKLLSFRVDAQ
PG9 binder: small molecules binding HIV-1 gp120 antibody PG9; TR-FRET gp120-PG9 antibody binding; inhibition, % at 6.7 µM; hit rate 0.43% among 360,000; AID 624416; in the data active = inhibition above about 8.5%
Tb MetRS inh: Trypanosoma brucei MetRS inhibition | purified T. brucei MetRS, ATP depletion, Kinase-Glo luminescence | hit rate 0.4% among 360,000 | AID 624268 | inhibition, % at 11.9 µM;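 active = inhibition above a per-plate cutoff of the control wells' mean inhibition plus 3 SD, cut at about 5.5% in these data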;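 also: 0% = DMSO wells median and 100% = median of wells with control inhibitor compound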
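Test system – parasite MetRS enzyme · Reagent – substrates ATP, L-methionine and bulk Escherichia coli tRNA · Doses – 11.9 µM compound single dose, 0.9% DMSO · Times – 15 min enzyme-compound preincubation, 2 h reaction, 10 min detection, 25 °C · Signal – Kinase-Glo luminescence, ATP depletion format · Controls – DMSO-only wells as low control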
Rin1-Abl confirm: confirmation of inhibitors of human Rin1-Abl interaction. hit rate 49% among 1,300. AID 602124. TR-FRET Rin1-Abl binding, purified proteins. shares compounds with Rin1 Abl inh. inhibition, % at 7.35 µM
GFP quencher: quenches GFP fluorescence, counter-screen for Rin1-Abl inhibitors; shares compounds with Rin1 Abl inh; inhibitors/quenchers counterscreen; inhibition, % at 6.75 µM; hit rate 8.5% among 1,300; AID 602125;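 also: ABL1-eGFP fusion protein alone without its partner RIN1-SBP; 0% = protein with vehicle and 100% = wells lacking protein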
GFP quench dose: counter-screen for Rin1-Abl inhibitors: GFP quenchers, dose response | 230 tested, under 10 active | AID 602182 | IC50, µM | shares compounds with Rin1 Abl inh | GFP fluorescence interference/quenching counterscreen; call rule not given here;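 also: ABL1-eGFP fusion protein alone without its RIN1 binding partner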
* hit, by the source's call; x = not tested or not shown. In the library only some 1.8% were active in any assay of this set; here they are far more common. Rule as the data show it, unless noted: active = inhibition above about 6.5%; inactive = the rest.

SMILES	Rin1 Abl inh	Rev-erbA mod	PG9 binder	Tb MetRS inh	Rin1-Abl confirm	GFP quencher	others
CN(CCC(=O)Nc1ccc2c(c1)OCO2)Cc1ccccc1	1.4	-5.2	1.9	2.1	x	x
O=C1N2Cc3ccccc3C2CS(=O)(=O)N1CCc1ccccc1 (configuration not stated)	x	-0.1	x	x	x	x
CC(=O)NC(c1ccccc1)c1cc(Cl)c2cccnc2c1O (configuration not stated)	12.2*	-0.8	-1.8	-0.4	10.4*	5.1
CCOc1ccc(NS(=O)(=O)c2ccc(C(=O)N3CC(C)OC(C)C3)cc2)cc1 (configuration not stated)	8.9*	2.1	-1.2	-0.1	9.7*	-0.1
COc1cc2c(-c3ccc(O)cc3)nc3c(c(C)nn3-c3ccccc3)c2cc1OC	-0.3	13.0	0.1	0.2	x	x
Cc1cc(C)n(-c2cc(Cl)cc(Cl)c2)c(=O)c1C#N	8.3*	2.0	-0.1	0.6	-3.4	-0.3
CCN(C1CCCCC1)S(=O)(=O)c1ccc(-n2cnnn2)c(C)c1	13.8*	-3.3	-1.7	0.5	-0.9	0.3
Cc1cc(C)c(S(=O)(=O)N2CCCC(C(=O)N3CCOCC3)C2)c(C)c1 (configuration not stated)	10.7*	-2.8	-2.3	0.1	8.9*	-0.9
O=c1c(CO)cc(CO)cc(CO)c1O	30.6*	-1.3	-2.8	0.2	29.8*	12.5*
CCOc1ccc(NC(=O)c2sccc2-n2cccc2)cc1	1.6	-4.5	-0.6	-1.1	x	x
O=C(NC1CCCC1)N1CCC(c2nc3ccc(Cl)cc3[nH]2)CC1	x	-1.8	x	x	x	x
Cc1[nH]n(-c2ccccc2)c(=O)c1C(c1ccc(C(=O)O)cc1)c1c(C)[nH]n(-c2ccccc2)c1=O	16.7*	1.2	-0.8	0.7	-0.2	2.0
Cn1c(=O)[nH]c(=O)c2c1nc(NCc1ccco1)n2Cc1ccccc1Cl	13.2*	2.9	0.6	-0.2	17.5*	-1.1	GFP quench dose=>67.5
Cc1ccc(S(=O)(=O)N(C)[C@H]2C[C@H]3c4cc(N5CCOCC5)ccc4CCN3C[C@H]2[C@H](C)O)cc1	x	-3.0	x	x	x	x
O=C(CNS(=O)(=O)c1ccc(F)cc1)N1CCN(c2ccccn2)CC1	x	-2.5	x	x	x	x
CCc1c(-c2cccc(Br)c2)ncn1CCc1ccccc1OC	x	8.9	-1.7	x	x	x
Cc1cccc(N2C(=O)c3cccc4cccc(c34)C2=O)c1	-1.5	-1.9	1.7	0.1	x	x
CN(Cc1ccc(C(C)(C)C)cc1)C(=O)C1CSC2(C)CCC(=O)N12 (configuration not stated)	12.1*	9.7	-1.0	0.0	-3.1	-1.1
CC1(c2nnc(-c3ccccc3)o2)CC(c2ccncc2)=NO1 (configuration not stated)	0.5	-7.4	0.2	0.5	x	x
CC(C)C[C@H](NC1(C(=O)NC2CCCCC2)CCOCC1)C(=O)NCC(c1ccccc1)c1ccccc1	x	-1.6	x	x	x	x
Cc1sc2ncn(CC(=O)NCC(=O)N3CCN(c4ccccc4F)CC3)c(=O)c2c1C	25.7*	-5.1	-1.0	-0.5	-0.1	-5.8
COc1ccccc1C(=O)NCC1CCN(c2ccc(S(=O)(=O)N3CCOCC3)cc2)CC1	21.7*	1.0	-0.6	-0.2	13.3*	-0.6
O=C1CC(c2ccc(O)c(O)c2)Oc2c1ccc(O)c2O (configuration not stated)	49.1*	-32.7	-1.9	1.4	45.5*	24.5*
COc1cc(/C=C2/C(=O)N(c3ccc(C(=O)O)cc3)N=C2C)cc(OC)c1O	0.1	1.4	-25.4	-0.1	x	x
Cc1[nH]n(-c2ccccc2)c(=O)c1C(C[N+](=O)[O-])c1ccc(Br)cc1 (configuration not stated)	34.2*	5.1	-5.3	3.2	-0.4	-0.1
SMILES	Rin1 Abl inh	Rev-erbA mod	PG9 binder	Tb MetRS inh	Rin1-Abl confirm	GFP quencher	others
Cc1ccc(CN2CCCCC(NC(=O)c3cccc(C(F)(F)F)c3)C2=O)cc1 (configuration not stated)	x	-2.1	x	x	x	x
CCCCCCC/C=C(\C)[C@@H](O)[C@@H](C)C(=O)N1CCC[C@@H]1C(=O)O[C@H](C(=O)O[C@@H](C)C(=O)O)[C@@H](C)CC	x	-9.8	x	x	x	x
COc1ccc(-n2nnnc2SCC(=O)c2cccc(OC)c2)cc1	0.6	8.8	-1.1	-0.4	x	x
COc1ccccc1CC(NC(C)=O)C(=O)NC1CCN(S(=O)(=O)c2ccccc2)CC1 (configuration not stated)	1.5	-5.0	-0.8	-0.5	x	x
Cc1c(C(=O)Nc2ccccc2F)sc2nc3n(c(=O)c12)CCC3	3.3	-1.8	-1.8	-0.3	x	x
CC(C)Cn1cnc2c(c1=N)C(c1ccccc1)C1=C(CC(C)(C)CC1=O)O2 (configuration not stated)	7.0*	5.8	-0.3	-0.3	0.6	-0.8
COc1cccc(NS(=O)(=O)c2ccc3c(c2)C2C=CCC2C(c2ccc(C(=O)O)cc2)N3)c1 (configuration not stated)	11.5*	-9.3	-3.2	1.2	2.7	7.1*
CN(CC(=O)Nc1cc(S(=O)(=O)N2CCOCC2)ccc1Cl)C1CCS(=O)(=O)C1 (configuration not stated)	9.4*	-4.9	3.0	1.5	0.6	-0.8
CCCN(CCC)S(=O)(=O)c1ccc(C(=O)NCc2ccc3c(c2)OCO3)cc1	6.3*	0.4	0.6	0.5	-1.2	2.3
CC(C)N1CCCCC(NC(=O)c2cccc(C(F)(F)F)c2)C1=O (configuration not stated)	x	9.9	x	x	x	x
CC(C)NS(=O)(=O)c1cc(C(=O)O)ccc1Cl	-0.8	1.2	-1.4	0.3	x	x
CC(C)(C)c1ccc(C(O)c2ncc(-c3cccc(F)c3)[nH]2)cc1 (configuration not stated)	-3.6	4.3	0.6	0.1	x	x
COc1ccccc1CC(NC(C)=O)C(=O)NC1CCN(S(=O)(=O)c2ccc(NC(C)=O)cc2)CC1 (configuration not stated)	12.0*	-5.1	-1.3	0.1	-1.2	-0.8
COc1ccc(C2C(C(=O)N3CCN(c4ccccc4C)CC3)CC(=O)N2c2ccc(OC)cc2)cc1 (configuration not stated)	x	11.0	x	x	x	x
COc1ccccc1/C=[N+](\[O-])C1SC(=S)N(C)C1(C)C (configuration not stated)	6.8*	-2.1	-4.6	-0.3	-3.2	0.0
O=C(NC1(O)C(=O)c2ccccc2C1=O)c1c(Cl)cccc1Cl	13.8*	-1.5	-0.8	1.3	27.5*	1.9	GFP quench dose=>67.5
COC(=O)[C@]12C[C@H](CC(=O)NCc3ccccc3)C(=O)N(CCc3ccc(OC)c(OC)c3)C1=C[C@H](C(C)C)O[C@@H]2C1CC1	x	0.8	x	x	x	x
CCCc1c(C(=O)Nc2cc(C)on2)cnn1-c1ccccc1	8.7*	-2.7	1.2	-0.3	-1.1	-1.4
CCc1ccc(C(=O)Cc2cc3cccc(OC)c3oc2=O)cc1	8.5*	6.5	-0.9	2.5	0.6	-0.4
Cc1ccc(NC(=O)COC(=O)Cc2c[nH]c3ccccc23)cc1F	10.1*	-1.9	0.7	0.3	-2.2	1.7
CC(C)(CO)C(O)C(=O)NCCC(=O)NCCSSCCNC(=O)CCNC(=O)C(O)C(C)(C)CO (configuration not stated)	x	-2.1	x	x	x	x
